Experimental data from ChEMBL document CHEMBL1139053, “Quantitative structure-activity relationship (QSAR) of indoloacetamides as inhibitors of human isoprenylcysteine carboxyl methyltransferase” (Bioorg Med Chem Lett, 2007).

The compounds below were run against Protein-S-isoprenylcysteine O-methyltransferase (Homo sapiens, UniProt O60725) (assay: Inhibition of ICMT expressed in Sf9 cells).
Method in brief: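 Sf9 membranes carrying ICMT added to start reactions with biotin-S-farnesyl L-cysteine and [3H]AdoMet in 100 mM Hepes pH 7.4, 5 mM MgCl2; 37 °C, 20 min; stopped with 10% Tween 20. [3H]methyl on substrate captured on streptavidin beads overnight at 4 °C, washed in phosphate-buffered NaCl, scintillation counted.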

Chain of Protein-S-isoprenylcysteine O-methyltransferase (O60725 whole entry): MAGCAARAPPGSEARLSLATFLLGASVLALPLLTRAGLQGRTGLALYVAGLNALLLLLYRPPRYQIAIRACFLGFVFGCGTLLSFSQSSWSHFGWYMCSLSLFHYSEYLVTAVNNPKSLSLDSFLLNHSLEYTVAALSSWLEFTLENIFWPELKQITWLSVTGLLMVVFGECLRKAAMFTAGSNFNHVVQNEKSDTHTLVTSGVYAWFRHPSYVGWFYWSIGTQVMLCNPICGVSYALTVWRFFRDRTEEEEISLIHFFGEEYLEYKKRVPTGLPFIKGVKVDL

| Compound | IC50 |
| --- | --- |
| CCCCCCn1cc(CC(N)=O)c2cc(-c3ccccc3OC)ccc21 | 8.13 µM |
| COc1ccccc1-c1ccc2c(c1)c(CC(N)=O)cn2Cc1cccc(C(F)(F)F)c1 | 6.17 µM |
| COc1ccccc1-c1ccc2[nH]cc(CC(N)=O)c2c1 | 100 µM |
| CCCCCCn1cc(CC(N)=O)c2cc(-c3ccc(C)cc3)ccc21 | 7.41 µM |
| Cc1ccc(-c2ccc3c(c2)c(CC(N)=O)cn3Cc2cccc(C(F)(F)F)c2)cc1 | 6.46 µM |
| CCOc1cccc(-c2ccc3[nH]cc(CC(N)=O)c3c2)c1 | 100 µM |
| CCCCCCCCn1cc(CC(N)=O)c2cc(-c3ccc(F)c(Cl)c3)ccc21 | 7.08 µM |
| CC(C)(C)c1ccc(Cn2cc(CC(N)=O)c3cc(-c4ccc(F)c(Cl)c4)ccc32)cc1 | 7.59 µM |
| NC(=O)Cc1cn(Cc2cccc(C(F)(F)F)c2)c2ccc(-c3ccc(F)c(Cl)c3)cc12 | 6.17 µM |
| NC(=O)Cc1c[nH]c2ccc(-c3ccc(F)c(Cl)c3)cc12 | 100 µM |
| CC(C)Cn1cc(CC(N)=O)c2cc(-c3cc(C(F)(F)F)cc(C(F)(F)F)c3)ccc21 | 25.7 µM |
| CCCCCCCCn1cc(CC(N)=O)c2cc(-c3cc(C(F)(F)F)cc(C(F)(F)F)c3)ccc21 | 37.2 µM |
| NC(=O)Cc1cn(Cc2ccc3ccccc3c2)c2ccc(-c3ccc(Oc4ccccc4)cc3)cc12 | 100 µM |
| CC(C)Cn1cc(CC(N)=O)c2cc(-c3ccc(F)c(Cl)c3)ccc21 | 9.12 µM |
| NC(=O)Cc1cn(CC2CC2)c2ccc(-c3ccc(F)c(Cl)c3)cc12 | 5.75 µM |
| CCCCCCn1cc(CC(N)=O)c2cc(-c3ccc(F)c(Cl)c3)ccc21 | 9.33 µM |
| CC(C)(C)c1ccc(Cn2cc(CC(N)=O)c3cc(-c4cc(C(F)(F)F)cc(C(F)(F)F)c4)ccc32)cc1 | 29.5 µM |
| NC(=O)Cc1cn(Cc2cccc(C(F)(F)F)c2)c2ccc(-c3cc(C(F)(F)F)cc(C(F)(F)F)c3)cc12 | 100 µM |
| NC(=O)Cc1cn(Cc2ccc3ccccc3c2)c2ccc(-c3cc(C(F)(F)F)cc(C(F)(F)F)c3)cc12 | 100 µM |

| Compound | IC50 |
| --- | --- |
| NC(=O)Cc1c[nH]c2ccc(-c3cc(C(F)(F)F)cc(C(F)(F)F)c3)cc12 | 100 µM |
| CC(C)Cn1cc(CC(N)=O)c2cc(-c3cccc(F)c3)ccc21 | 3.72 µM |
| NC(=O)Cc1cn(Cc2ccccc2)c2ccc(-c3cccc(F)c3)cc12 | 10.7 µM |
| CC(C)(C)c1ccc(Cn2cc(CC(N)=O)c3cc(-c4cccc(F)c4)ccc32)cc1 | 5.01 µM |
| NC(=O)Cc1cn(Cc2cccc(C(F)(F)F)c2)c2ccc(-c3cccc(F)c3)cc12 | 5.75 µM |
| NC(=O)Cc1c[nH]c2ccc(-c3cccc(F)c3)cc12 | 39.8 µM |
| Cc1ccc(-c2ccc3[nH]cc(CC(N)=O)c3c2)cc1 | 100 µM |
| COc1ccccc1-c1ccc2c(c1)c(CC(N)=O)cn2CC(C)C | 21.9 µM |
| CCCCCCCCn1cc(CC(N)=O)c2cc(-c3ccccc3OC)ccc21 | 6.03 µM |
| CCCCCCCCn1cc(CC(N)=O)c2cc(-c3ccc(C)cc3)ccc21 | 10.7 µM |
| NC(=O)Cc1cn(CC2CC2)c2ccc(-c3cc(C(F)(F)F)cc(C(F)(F)F)c3)cc12 | 100 µM |
| CCCCCCn1cc(CC(N)=O)c2cc(-c3cccc(F)c3)ccc21 | 12.9 µM |
| COc1ccccc1-c1ccc2c(c1)c(CC(N)=O)cn2CC1CC1 | 16.2 µM |
| CCCCCCCCn1cc(CC(N)=O)c2cc(-c3cccc(F)c3)ccc21 | 2.4 µM |
| CCOc1cccc(-c2ccc3c(c2)c(CC(N)=O)cn3CC2CC2)c1 | 6.46 µM |
| Cc1cccc(-c2ccc3[nH]cc(CC(N)=O)c3c2)c1 | 100 µM |
| NC(=O)Cc1cn(CC2CC2)c2ccc(-c3cccc(F)c3)cc12 | 14.8 µM |
| Cc1ccc(-c2ccc3c(c2)c(CC(N)=O)cn3CC(C)C)cc1 | 9.77 µM |

More lines, now with the values ahead:

| IC50 | Compound |
| --- | --- |
| 6.61 µM | CCCCCCn1cc(CC(N)=O)c2cc(-c3cccc(OCC)c3)ccc21 |
| 2.19 µM | CCCCCCCCn1cc(CC(N)=O)c2cc(-c3cccc(OCC)c3)ccc21 |
| 12.6 µM | CCOc1cccc(-c2ccc3c(c2)c(CC(N)=O)cn3Cc2ccc(C(C)(C)C)cc2)c1 |
| 9.12 µM | Cc1cccc(-c2ccc3c(c2)c(CC(N)=O)cn3CC2CC2)c1 |
| 100 µM | COc1ccccc1-c1ccc2c(c1)c(CC(N)=O)cn2CCCOc1ccccc1 |
| 8.32 µM | CCOc1cccc(-c2ccc3c(c2)c(CC(N)=O)cn3Cc2ccc3ccccc3c2)c1 |
| 100 µM | CCCCCCn1cc(CC(N)=O)c2cc(-c3ccc(Oc4ccccc4)cc3)ccc21 |
| 100 µM | NC(=O)Cc1cn(Cc2cccc(C(F)(F)F)c2)c2ccc(-c3ccc(Oc4ccccc4)cc3)cc12 |
| 6.46 µM | Cc1cccc(-c2ccc3c(c2)c(CC(N)=O)cn3Cc2ccccc2)c1 |
| 7.94 µM | Cc1cccc(-c2ccc3c(c2)c(CC(N)=O)cn3Cc2cccc(C(F)(F)F)c2)c1 |
| 100 µM | Cc1cccc(-c2ccc3c(c2)c(CC(N)=O)cn3CCCOc2ccccc2)c1 |
| 19.5 µM | Cc1ccc(-c2ccc3c(c2)c(CC(N)=O)cn3Cc2ccc3ccccc3c2)cc1 |
| 100 µM | NC(=O)Cc1cn(CCCOc2ccccc2)c2ccc(-c3cccc(F)c3)cc12 |
| 13.2 µM | COc1ccccc1-c1ccc2c(c1)c(CC(N)=O)cn2Cc1ccccc1 |
| 7.41 µM | CCCCCCn1cc(CC(N)=O)c2cc(-c3cccc(C)c3)ccc21 |
| 10.5 µM | NC(=O)Cc1cn(Cc2ccccc2)c2ccc(-c3ccc(F)c(Cl)c3)cc12 |
| 6.17 µM | CCOc1cccc(-c2ccc3c(c2)c(CC(N)=O)cn3CC(C)C)c1 |
| 15.8 µM | Cc1cccc(-c2ccc3c(c2)c(CC(N)=O)cn3CC(C)C)c1 |
| 100 µM | NC(=O)Cc1cn(CCCOc2ccccc2)c2ccc(-c3cc(C(F)(F)F)cc(C(F)(F)F)c3)cc12 |
| 4.9 µM | CCOc1cccc(-c2ccc3c(c2)c(CC(N)=O)cn3Cc2cccc(C(F)(F)F)c2)c1 |
| 100 µM | NC(=O)Cc1cn(CC2CC2)c2ccc(-c3ccc(Oc4ccccc4)cc3)cc12 |
| 100 µM | NC(=O)Cc1cn(CCCOc2ccccc2)c2ccc(-c3ccc(Oc4ccccc4)cc3)cc12 |
| 17.4 µM | Cc1cccc(-c2ccc3c(c2)c(CC(N)=O)cn3Cc2ccc3ccccc3c2)c1 |
